In ChEMBL document CHEMBL4433233, “Folic acid conjugates of a bleomycin mimic for selective targeting of folate receptor positive cancer cells” (Bioorg Med Chem Lett, 2019):
Active and inactive are the calls of the source. The calls are words filed in the database; no cut-off is given here.

Columns and labels:
IGROV-1 [1] = assay: Cytotoxicity against human IGROV1 cells in low folate medium assessed as metabolic activity at 50 uM incubated for 72 hrs by MTS assay relative to control; assay type: functional
How it was run: (§1)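 MTS metabolic-activity assay under low folate conditions (RPMI-1640, 10% dialyzed FCS, supplemented with 2 nM FA). Compounds were added as free ligand at 30 or 50 μM for 24, 48 and 72 h. Activity is expressed relative to DMSO control. Each treatment was run in triplicate and each experiment three times; mean ± SEM.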

IGROV-1 [2] = assay: Cytotoxicity against human IGROV1 cells in high folate medium assessed as reduction in metabolic activity at 30 uM incubated for 24 to 72 hrs in the presence of excess folic acid by MTS assay; assay type: functional, cell-based
How it was run: (§2)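 Competition MTS assay in standard RPMI medium (high folate). Cells were co-treated with 30 μM compound plus 150 μM FA, or with 150 μM FA alone, for 24, 48 and 72 h, and metabolic activity was read by MTS.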

KB [3] = assay: Cytotoxicity against human KB cells in low folate medium assessed as metabolic activity at 30 uM measured after 72 hrs by MTS assay relative to control; assay type: functional; how it was run: as §1
MCF7 [4] = assay: Cytotoxicity against human MCF7 cells in high folate medium assessed as reduction in metabolic activity at 50 uM incubated for 24 to 72 hrs by MTS assay; assay type: ADME, cell-based; details: mcf7, 50 µM
How it was run: (§3)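 MTS assay in standard high folate medium (RPMI-1640 containing 2.3 μM FA, 10% FCS). Cells were treated with 30 or 50 μM compound for 24, 48 and 72 h. Metabolic activity was compared with solvent control.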

[5] = Stability in pH 8.5 tris-HCl buffer assessed as cleavage of compound in presence of Fe(ClO4)2 and GSH incubated for 3 hrs by LC-MS analysis; details: pH 8.5, 3 h
[6] = Binding affinity to iron assessed as formation of iron complex in the presence of Fe(ClO4)2 and GSH after 5 mins by LC-MS analysis
How it was run: (§4)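 Conjugate kept in tris-HCl buffer pH 8.5 with two equivalents of Fe(ClO4)2 and 5 mM glutathione. LC-MS was used to follow in situ iron-complex formation and disulphide cleavage products at 5 min, 20 min and for a further 3 h.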

Homo sapiens = species on record: Homo sapiens; assay: Displacement of folate-FITC from folate receptor in human KB cells at 25 to 1000 pmol incubated for 10 mins by FITC staining-based FACS analysis; assay type: cell-based
How it was run: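 Competition binding in 0.5·10^6 KB cells per experiment. Compound at 25, 50, 100, 250, 500 or 1000 pmol was combined with 50 pmol Folate-FITC. Cell-bound fluorescence was read by FACS as MFI on channel PL-1. Mean ± SEM, N ≥ 5.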

DNA = assay: Induction of Escherichia coli XL1 Blue pUC18 DNA cleavage assessed as turnover frequency in presence of DTT and 1 equivalent of (NH4)2Fe(SO4)2.6H2O at 1 uM by agarose gel electrophoresis method; assay type: nucleic-acid assay
How it was run: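 Supercoiled pUC18 plasmid DNA was incubated at 37 °C with 1 μM iron complex in the presence of DTT as reductant. Strand cleavage was followed and turnover frequency determined.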

MCF7 [7] = assay: Cytotoxicity against human MCF7 cells in high folate medium assessed as reduction in metabolic activity at 30 uM incubated for 24 to 72 hrs in the presence of excess folic acid by MTS assay; assay type: ADME, cell-based; details: mcf7, 30 µM; how it was run: as §2
KB [8] = assay: Cytotoxicity against human KB cells in high folate medium assessed as reduction in metabolic activity at 30 uM incubated for 24 to 72 hrs in the presence of excess folic acid by MTS assay; assay type: functional, cell-based; how it was run: as §2
KB [9] = assay: Cytotoxicity against human KB cells in high folate medium assessed as reduction in metabolic activity at 30 uM incubated for 24 to 72 hrs by MTS assay; assay type: functional, cell-based; how it was run: as §3
KB [10] = assay: Cytotoxicity against human KB cells in low folate medium assessed as metabolic activity at 50 uM measured after 72 hrs by MTS assay relative to control; assay type: functional; how it was run: as §1
MCF7 [11] = assay: (§5) Cytotoxicity against human MCF7 cells in low folate medium assessed as metabolic activity at 50 uM incubated for 72 hrs by MTS assay relative to control; assay type: ADME, cell-based; details: mcf7, 72 h, 50 µM; how it was run: as §1
IGROV-1 [12] = assay: Cytotoxicity against human IGROV1 cells in low folate medium assessed as metabolic activity at 30 uM incubated for 72 hrs by MTS assay relative to control; assay type: functional; how it was run: as §1
MCF7 [13] = assay: (§6) Cytotoxicity against human MCF7 cells in low folate medium assessed as metabolic activity at 30 uM incubated for 72 hrs by MTS assay relative to control; assay type: ADME, cell-based; details: mcf7, 72 h, 30 µM; how it was run: as §1
KB [14] = assay: Cytotoxicity against human KB cells in low folate medium assessed as reduction in metabolic activity at 50 uM measured after 48 hrs by MTS assay; assay type: functional, cell-based
How it was run: (§7)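 MTS assay on KB cells under low folate conditions (RPMI-1640, 10% dialyzed FCS, 2 nM FA). Cells were exposed to 30 or 50 μM compound as free ligand for 24, 48 and 72 h and compared with DMSO control. Treatments in triplicate, experiment repeated three times; mean ± SEM.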

KB [15] = assay: Induction of ROS generation in human KB cells at 30 uM incubated for 72 hrs by APF probe-based flow cytometer analysis relative to control; assay type: functional
How it was run: (§8)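 Cells were treated with 30 μM compound. Highly reactive oxygen species were detected with the APF probe, and APF mean fluorescence intensity was measured by FACS and normalized to solvent control.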

MCF7 [16] = assay: Induction of ROS generation in human MCF7 cells at 30 uM incubated for 72 hrs by APF probe-based flow cytometer analysis relative to control; assay type: cell-based; details: mcf7, 72 h; how it was run: as §8
KB [17] = assay: Cytotoxicity against human KB cells in low folate medium assessed as reduction in metabolic activity at 30 uM measured after 48 hrs by MTS assay; assay type: functional, cell-based; how it was run: as §7
[18] = Stability in pH 8.5 tris-HCl buffer assessed as cleavage of compound in presence of Fe(ClO4)2 and GSH incubated for 20 mins by LC-MS analysis; assay type: physicochemical; details: pH 8.5, 20 min; how it was run: as §4
[19] = Stability in pH 8.5 tris-HCl buffer assessed as compound cleavage in presence of Fe(ClO4)2 and GSH after 5 mins by LC-MS analysis; assay type: physicochemical; details: pH 8.5, 5 min; how it was run: as §4
[20] = as §5; assay type: ADME, cell-based; details: MCF7 cells, read-out: Activity; how it was run: as §1
[21] = as §6; assay type: ADME, cell-based; details: MCF7 cells, read-out: Activity; how it was run: as §1
KB [22] = assay: Cytotoxicity against human KB cells in low folate medium assessed as reduction in metabolic activity at 1 to 150 uM incubated for 24 to 72 hrs by MTS assay; assay type: functional, cell-based
How it was run: (§9)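 MTS metabolic-activity assay in low folate RPMI-1640 with 10% dialyzed FCS and 2 nM FA. Compound concentrations ran from 1 to 150 μM, with incubation for 24, 48 and 72 h. IC50 values were derived from the concentration-response data.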

IGROV-1 [23] = assay: Cytotoxicity against human IGROV1 cells in low folate medium assessed as reduction in metabolic activity at 1 to 150 uM incubated for 24 to 72 hrs by MTS assay; assay type: functional, cell-based; how it was run: as §9
[24] = Retention time of the compound by LC-MS analysis; assay type: physicochemical
MCF7 [25] = assay: Cytotoxicity against human MCF7 cells in low folate medium assessed as reduction in metabolic activity at 1 to 150 uM incubated for 24 to 72 hrs by MTS assay; assay type: ADME, cell-based; details: mcf7, 150 µM; how it was run: as §9

Row | SMILES | Activity [6] | Activity (DNA) | fold change (FC) (MCF7 [16]) | Retention_time [24] | Activity (IGROV-1 [1]) | Activity (IGROV-1 [2]) | Activity (KB [3]) | Activity (MCF7 [4]) | Activity (Homo sapiens) | Activity (MCF7 [7]) | Activity (KB [8]) | Activity (KB [9]) | Activity (KB [10]) | Activity (IGROV-1 [12]) | Activity (KB [15]) | also measured
1 | Nc1nc(O)c2nc(CNc3ccc(C(=O)N[C@@H](CCC(=O)NCCNC(=O)CCCCCCC(=O)NCCCNC(=O)c4ccc(CN(Cc5ccccn5)C(c5ccccn5)c5ccccn5)nc4)C(=O)O)cc3)cnc2n1 | Active | 0.16 s⁻¹ | 1.6 | – | 58.1% | inactive | 88.1% | Non-Toxic | Active | Non-Toxic | inactive | inactive | 62.4% | 82.4% | inactive | Stability [5]: Stable; Activity (MCF7 [11]): Non-Toxic; Activity (MCF7 [13]): Non-Toxic; Activity (KB [14]): inactive; Activity (KB [17]): inactive
2 | Nc1nc(=O)c2nc(CNc3ccc(C(=O)N[C@@H](CCC(=O)O)C(=O)O)cc3)cnc2[nH]1 | – | – | – | – | – | – | – | – | Active | – | – | – | – | – | inactive | Activity (KB [22]): inactive; Activity (IGROV-1 [23]): inactive
3 | Nc1nc2ncc(CNc3ccc(C(=O)N[C@@H](CCC(=O)O)C(=O)O)cc3)nc2c(=O)[nH]1 [FOLIC ACID] | – | – | – | – | – | – | – | – | – | – | – | – | – | – | – | Activity (MCF7 [25]): Non-Toxic

Further lines, with some results ahead:

Row | Activity [6] | Activity (DNA) | fold change (FC) (MCF7 [16]) | Retention_time [24] | SMILES | Activity (IGROV-1 [1]) | Activity (IGROV-1 [2]) | Activity (KB [3]) | Activity (MCF7 [4]) | Activity (Homo sapiens) | Activity (MCF7 [7]) | Activity (KB [8]) | Activity (KB [9]) | Activity (KB [10]) | Activity (IGROV-1 [12]) | Activity (KB [15]) | also measured
4 | Active | 0.19 s⁻¹ | 1.6 | – | Nc1nc(O)c2nc(CNc3ccc(C(=O)N[C@@H](CCC(=O)NCCNC(=O)CCSSCCC(=O)NCCCNC(=O)c4ccc(CN(Cc5ccccn5)C(c5ccccn5)c5ccccn5)nc4)C(=O)O)cc3)cnc2n1 | 22% | inactive | 38.8% | Non-Toxic | Active | Non-Toxic | inactive | inactive | 11.2% | 47.2% | – | Stability [18]: Unstable; Stability [19]: Unstable; viability at 72 h, 50 µM [20]: 76.4%; viability at 72 h, 30 µM [21]: 78.9%; fold change (FC) (KB [15]): 3.5
5 | – | – | – | 9.12 min | Nc1nc(O)c2nc(CNc3ccc(C(=O)N[C@@H](CCC(=O)NCCNC(=O)CCS)C(=O)O)cc3)cnc2n1 | – | – | – | – | – | – | – | – | – | – | – | –
6 | – | – | – | 8.77 min | Nc1nc(O)c2nc(CNc3ccc(C(=O)N[C@@H](CCC(=O)NCCNC(=O)CCSSC[C@H](NC(=O)CC[C@H](N)C(=O)O)C(=O)NCC(=O)O)C(=O)O)cc3)cnc2n1 | – | – | – | – | – | – | – | – | – | – | – | –
